Assay [1] concerns Mus musculus. Nature of the assay: The compound was evaluated for the median survival time (MST) in mice infected with cisplatin sensitive L1210 Leukemia (dose 10 mg/kg, ip), day 5. The format is functional, organism-based. Further details: dose 10 mg/kg. The method in brief:
(§1)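 CD2F1 mice implanted ip on day 0 with 10^5 L1210/0 (parent) leukemia cells, in groups of 6 or 10 (20 or 30 controls). Complexes given ip in saline plus Tween 80 on days 1, 5 and 9. BWC is the group mean weight change, day 5 minus day 1. MST is median survival and %ILS is calculated from MST, both from dying mice only, excluding day 30 survivors.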

In assay [2] the test system is Mus musculus. Put plainly: The compound was evaluated for the mean body weight change (BWC) in mice infected with cisplatin sensitive L1210 Leukemia (dose 80 mg/kg, ip),day 5. The format is functional, organism-based. Further details: dose 80 mg/kg. The method in brief: as §1
Assay [3] concerns Mus musculus. Put plainly: The compound was evaluated for the mean body weight change (BWC) in mice infected with cisplatin sensitive L1210 Leukemia (dose 40 mg/kg, ip),day 5. The format is functional, organism-based. Also on record: dose 40 mg/kg. The method in brief: as §1
For assay [4], the system named is Mus musculus. Nature of the assay: The compound was evaluated for the median survival time (MST) in mice infected with cisplatin sensitive L1210 Leukemia (dose 20 mg/kg, ip), day 5. The format is functional, organism-based. Also on record: dose 20 mg/kg. An outline of the steps:
as §1

Assay [5] has as its system Mus musculus. Nature of the assay: The compound was evaluated for the median survival time (MST) in mice infected with cisplatin sensitive L1210 Leukemia (dose 80 mg/kg, ip), day 1. The format is functional, organism-based. Further details: dose 80 mg/kg. An outline of the steps:
as §1

Assay [6] has as its system Mus musculus. Nature of the assay: The compound was evaluated for the median survival time (MST) in mice infected with cisplatin sensitive L1210 Leukemia (dose 40 mg/kg, ip), day 5. The format is functional, organism-based. Also on record: dose 40 mg/kg. The method in brief: as §1
Assay [7] concerns Tumor Cell line. Nature of the assay: Evaluated in vitro for the log10 molecular concentration that caused […] tumor growth of 60 human tumor cell lines. The format is functional, cell-based. The method in brief: (§2)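 Cells preincubated 24 h, then exposed to the agent at five 10-fold dilutions (0.01–100 μM for the platinum complexes) for 48 h. Cells fixed in situ and stained; solubilized stain read spectrophotometrically. Panel of leukemia, non-small-cell lung, ovarian and renal lines. Log GI50 or TGI taken per cell line in one experiment, then averaged across lines.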

The test system of assay [8] is Mus musculus. Nature of the assay: The compound was evaluated for the median survival time (MST) in mice infected with cisplatin sensitive L1210 Leukemia (dose 80 mg/kg, ip), day 5. The format is functional, organism-based. Also on record: dose 80 mg/kg. An outline of the steps:
as §1

For assay [9], the system named is Mus musculus. Put plainly: The compound was evaluated for the mean body weight change (BWC) in mice infected with cisplatin sensitive L1210 Leukemia (dose 10 mg/kg, ip),day 1. The format is functional, organism-based. Also on record: dose 10 mg/kg. An outline of the steps:
as §1

The test system of assay [10] is Tumor Cell line. Nature of the assay: Evaluated in vitro for the log10 molecular concentration that caused 50 % inhibition of tumor growth of 60 human tumor cell lines. The format is functional, cell-based. The method in brief: as §2
Assay [11] deals with Mus musculus. Put plainly: The compound was evaluated for the mean body weight change (BWC) in mice infected with cisplatin sensitive L1210 Leukemia (dose 10 mg/kg, ip),day 5. The format is functional, organism-based. Further details: dose 10 mg/kg. The method in brief: as §1
Assay [12] deals with Mus musculus. Nature of the assay: The compound was evaluated for the mean body weight change (BWC) in mice infected with cisplatin sensitive L1210 Leukemia (dose 40 mg/kg, ip),day 1. Also on record: dose 40 mg/kg. The format is functional, organism-based. An outline of the steps:
as §1

For assay [13], the system named is Mus musculus. Put plainly: The compound was evaluated for the mean body weight change (BWC) in mice infected with cisplatin sensitive L1210 Leukemia (dose 20 mg/kg, ip),day 5. The format is functional, organism-based. Also on record: dose 20 mg/kg. The method in brief:
as §1

For assay [14], the system named is Mus musculus. Nature of the assay: The compound was evaluated for the median survival time (MST) in mice infected with cisplatin sensitive L1210 Leukemia (dose 40 mg/kg, ip), day 1. Further details: dose 40 mg/kg. The format is functional, organism-based. An outline of the steps: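 On day 0, 10⁵ parent or cisplatin-resistant L1210 cells were implanted ip into CD2F1 mice, 6 or 10 per dose group (20 or 30 controls). Dosing was ip on days 1, 5 and 9 in saline plus Tween 80. Median survival time was taken from dying mice only, excluding day-30 survivors. Both sublines were tested concurrently.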

Assay [15] has as its system Mus musculus. Nature of the assay: The compound was evaluated for the median survival time (MST) in mice infected with cisplatin sensitive L1210 Leukemia (dose 10 mg/kg, ip), day 1. Further details: dose 10 mg/kg. The format is functional, organism-based. The method in brief:
as §1

The test system of assay [16] is Mus musculus. Nature of the assay: The compound was evaluated for the mean body weight change (BWC) in mice infected with cisplatin sensitive L1210 Leukemia (dose 80 mg/kg, ip),day 1. The format is functional, organism-based. Further details: dose 80 mg/kg. An outline of the steps: as §1

Turning to “[Bis(aminomethyl)dimethylsilane]tetrachloroplatinum(IV)”, the MST in assay [1] is 15 days; in assay [4], 19 days; in assay [5] it was 8.3 days; in [6], 21 days; in [8], 10 days; in assay [14], 27 days. The MST in assay [15] turned out to be 18.5 days. The BWC in assay [2] is -3.4 g; in assay [3], -1.3 g; in assay [9], 0 g; in assay [11], 0.1 g; in assay [12], -2.4 g; in assay [13] it was -0.6 g. Besides, the BWC in assay [16] was -5 g. Besides, in assay [7], the total growth inhibition concentration (TGI) – broadly, the concentration giving total growth inhibition – is 41.7 µM. Further, in [10], the concentration for 50% growth inhibition (GI50) (commonly the concentration that inhibits growth by half) turned out to be 4.79 µM.

The values above are taken from ChEMBL document CHEMBL1128557, “Synthesis, antitumor activity, and chemical properties of silaplatin and related platinum (II) and platinum (IV) complexes derived from beta-silyl amines” (J Med Chem, 1995).
